Assay outcomes deposited in PubChem BioAssay by several laboratories.
Jurkat tox 60K = cytotoxicity toward Jurkat cells; Jurkat E6.1 viability, ATP luminescence, 48 h; inhibition, % at 4 µM; 1.2% of 56,000 active; AID 463;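 active means inhibition above the mean inhibition of all tested compounds plus 3 SD, cut at about 28% in these data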
mHtt clearance = mutant huntingtin protein clearance | 0.42% of 47,000 active | inhibition, % at 1.5 µM | HeLa Exon1htt(103Q)mCFP, aggregate imaging; zero = plate's median compound well;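 active means inhibition of aggregate fluorescence above about 70%, also judged a hit by eye on the cell image, limit read from the data, passing the limit was not always enough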;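 further: cells exposed to compound for three days before fixation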
D1 allo mod = allosteric modulators of human D1 dopamine receptor; P21728; HEK293 D1, CRE-luciferase, dopamine EC30 potentiation; actives deviate in either direction; B-score at 10 µM; 5.9% of 58,000 active;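 active means luminescence count or its row- and column-corrected plate score outside the 99.7% band of the plate's sample wells, on either side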
HEK293 NFkB inh = inhibitors of the PMA/ionomycin-induced NF-kB reporter in HEK293 cells; HEK-293 NF-kB luciferase reporter, luminescence; inhibition, % at 3 µM; 0.21% of 62,000 active;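 active means inhibition above the mean of all tested compounds plus 3 SD, cut at about 40% in these data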;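 further: 0% = stimulated DMSO wells and 100% = 10 µM reference inhibitor 5653914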
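System: NF-kB luciferase reporter HEK-293 cells | Replication: Single test | Control set: DMSO vs reference inhibitor | Evaluation: % inhibition | Schedule: 1 h pretreatment, 16 h stimulation, 37 °C | Probe or stimulus: PMA with ionomycin | Compound dosing: One dose, 3 µM | Detection: Luciferase luminescence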
M1 agonist = activates the M1 muscarinic receptor; CHO-M1 cells, Fluo-4 calcium fluorescence, agonist mode; active compounds read high; B-score at 10 µM; 3% of 64,000 active;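 active means fluorescence rise, raw or as B-score row- and column-corrected plate score, outside the 99.7% band of its plate's samples, either direction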
M1 antag = blocks the rat M1 muscarinic receptor response to acetylcholine; CHO-M1 cells, Fluo-4 calcium, ACh EC80 antagonist mode; active compounds read low; B-score at 10 µM; 3.4% of 64,000 active; AID 628;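 active means calcium fluorescence response, raw or row-and-column corrected B-score, differing from the plate sample mean either way at a set confidence level, mostly lower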
Target sequence (P08482 whole entry, looked up): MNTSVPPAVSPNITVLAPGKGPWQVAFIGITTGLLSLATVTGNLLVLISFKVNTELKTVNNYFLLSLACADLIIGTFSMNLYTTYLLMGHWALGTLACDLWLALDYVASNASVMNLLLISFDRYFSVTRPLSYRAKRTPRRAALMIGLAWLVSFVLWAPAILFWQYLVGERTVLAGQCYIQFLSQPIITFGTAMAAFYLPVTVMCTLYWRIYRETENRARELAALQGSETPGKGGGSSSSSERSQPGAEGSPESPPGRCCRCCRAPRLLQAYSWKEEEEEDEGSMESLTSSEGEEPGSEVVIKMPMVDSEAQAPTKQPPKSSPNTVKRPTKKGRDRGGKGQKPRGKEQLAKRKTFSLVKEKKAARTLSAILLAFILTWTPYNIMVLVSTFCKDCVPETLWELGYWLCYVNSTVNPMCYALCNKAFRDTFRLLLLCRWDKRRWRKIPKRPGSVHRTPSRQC
* hit, by the source's call; nt = no result shown. Sampled rows, rich in hits. Any-hit rate of the full collection: about 9.5%.

SMILES	Jurkat tox 60K	mHtt clearance	D1 allo mod	HEK293 NFkB inh	M1 agonist	M1 antag
CCCCCCn1ccc(=N)cc1	41*	nt	-1.9	1	0.74	-1.3
Cc1cc(-c2ccccc2)nc2cc(C(=O)NCCCn3ccnc3)nn12	nt	nt	0.48	15	0.62	-0.89
CCn1c(SCc2ccc(OC)cc2)nnc1-c1ccncc1	3	-53	-0.72	23	-1.1	-0.022
CC(SC1CCCC1)C(=O)NC(C)(C#N)C(C)C (centres undefined)	-1	nt	-2.1*	-5	-0.17	0.018
O=C(CSc1nnc(C2CC2)n1-c1ccccc1)Nc1ccc(N2CCOCC2)cc1	nt	19	nt	nt	nt	nt
O=C(CCNS(=O)(=O)c1cccc2nsnc12)N1CCc2ccccc21	nt	nt	nt	0	-0.37	0.21
O=C(CC(=O)c1ccccc1O)c1cccc(F)c1	69*	-23	-0.052	11	0.27	0.3
O=C(O)C(Oc1ccc2c3c(c(=O)oc2c1)CCC3)c1ccccc1 (centres undefined)	11	28	0.18	13	-0.29	-0.053
Cc1nnc(SCC(=O)N2c3ccccc3Sc3ccccc32)n1N	1	30	-0.1	9	3.2	0
COc1cccc(N2CCN(C(=O)c3[nH]c(C)c(C(C)=O)c3C)CC2)c1	91*	17	0.01	31	-2.1	-0.25
Cc1ccc(CNS(=O)(=O)NCc2ccccc2)cc1	nt	16	nt	nt	nt	nt
Cc1ccc2c(c1)[nH]c1c(N3CCN(Cc4ccc5c(c4)OCO5)CC3)ncnc12	10	nt	-2.6	10	3.4*	-2
CN(C=O)CP(=O)(O)CCN1CCCC1=O	-4	nt	0.6	13	0.29	0.022
Cc1cc(C)n(-c2nc3ccccc3c(=O)n2OCC(=O)OCc2ccccc2)n1	56*	40	0.0082	4	0.092	0.32
COc1ccc(OCc2nnc(SC3CCOC3=O)n2-c2ccccc2)cc1 (centres undefined)	-1	nt	0.15	8	-0.8	-0.053
Cc1cc2c(s1)c1cnn(CC(=O)NCCc3ccccc3)c(=O)c1n2C	nt	28	0.47	16	0.0053	3.1*
Cc1c(C(=O)OCCOC(C)C)[nH]c2c1C(=O)CC(C)(C)C2	1	nt	nt	5	-0.056	0.043
O=C(/C=C/c1cccc([N+](=O)[O-])c1)NCCN1CCOCC1	nt	22	nt	nt	nt	nt
CCN(CC)CCN1C(=O)c2ccccc2NC1c1ccccc1F (centres undefined)	nt	-25	nt	nt	nt	nt
CSc1ccc(Cl)c(C(=O)OCC(=O)N2CCOCC2)c1	-10	34	-0.16	2	-0.11	1.3
CC(Oc1ccc(Cl)cc1Cl)C(=O)NCCCn1ccnc1 (centres undefined)	3	nt	nt	18	0.008	-0.19
Nc1nnc(Cc2ccc(Cl)c(Cl)c2)s1	nt	-7	0.52	nt	-0.4	0.17
COCCn1c(C)cc(C(=O)CSc2nnc(C)s2)c1C	-1	nt	-7.8*	46*	0.27	-0.11
CCOC(=O)Cn1nc(Cc2ccccc2)c2ccccc2c1=O	nt	-69	nt	nt	nt	nt
Cc1ccccc1C(=O)Nc1ccc2c(c1)OCO2	-4	nt	-4.3*	-32	0.47	0.23
SMILES	Jurkat tox 60K	mHtt clearance	D1 allo mod	HEK293 NFkB inh	M1 agonist	M1 antag
N=c1c2c(n(Cc3ccccc3)c3c1CCC3)CCC2	64*	nt	-1.9	7	-0.2	-1.4
COc1cccc2sc(=NC(=O)c3ccc(S(=O)(=O)N4CCOCC4)cc3)n(C)c12	-2	nt	0.63	0	0.26	0.75
Cc1ccc(CCNC(=O)C2CCCN(S(=O)(=O)c3cnc[nH]3)C2)cc1 (centres undefined)	-4	70*	-0.82	4	0.33	0.37
CCOC(=O)c1c(NC(=O)c2csc(C)c2)sc(C(C)=O)c1C	0	78*	0.26	8	-0.18	0.25
Cc1csc(NC(=O)c2cnc3ccccn3c2=O)n1	6	nt	-1.6	-23	-0.1	-0.36
COc1ccc(CNc2cc(C)nc3ncnn23)c(OC)c1	80*	54	-0.77	27	1.1	-1.3
N#C/C(=C\C1CC=CCC1)c1nc2ccccc2[nH]1 (centres undefined)	5	nt	-1.2	8	-1.1	0.97
Cn1nnnc1SCC(=O)Nc1ccc(Oc2ccc(Cl)cc2)cc1	51*	-4	nt	4	0.8	-0.38
CC1=CCC(Cc2nc3ccccc3o2)C1(C)C (centres undefined)	-5	77*	-0.4	11	0.42	1
COc1cccc(Oc2cncnc2-c2ccc(OC)cc2O)c1	7	73*	1.4	6	nt	nt
COCCOC(=O)c1c(C)oc2ccc(OC(=O)c3c(OC)cccc3OC)cc12	9	8	-3.7	18	2.2	0.63
CC1CN(C(=O)Nc2ccc3c(c2)OCO3)CC(C)O1 (centres undefined)	nt	-32	nt	nt	nt	nt
c1ccc2c(c1)nc(N1CCOCC1)c1c3ccccc3[nH]c21	2	-1	0.15	-11	0.89	0.068
Cc1cccn2c(=O)c(/C=C(\C#N)S(=O)(=O)c3ccccc3)c(N3CCC(C(N)=O)CC3)nc12	nt	-21	nt	nt	nt	nt
CC1Cc2ccccc2N1C(=O)CSc1nnnn1C(C)C (centres undefined)	nt	4	nt	nt	nt	nt
CCOc1ccc(NS(=O)(=O)c2ccc3[nH]cc(C(=O)N(CC)CC)c(=O)c3c2)cc1	-10	-6	-0.16	6	23*	-11*
CNc1nc(OCC(F)(F)F)nc(N2CCN(C34CC5CC(CC(C5)C3)C4)CC2)n1	nt	29	nt	nt	nt	nt
O=C(Cc1ccc(Br)cc1)N1CCCCCC1	-2	41	-0.34	-7	0.43	0.51
Cc1cc(NC(=O)CSc2nc3c(c(=O)n2Cc2ccccc2)SC(C)C3)no1 (centres undefined)	3	nt	5.5*	6	1.1	0.025
COc1ccc(-n2ncc3c(N4CCN(c5cccc(C)c5C)CC4)ncnc32)cc1	-3	nt	-0.063	8	-0.099	-0.012
COc1cccc(CNC(=O)c2ccccc2N)c1	2	82*	0.59	7	-0.17	-0.33
COc1ccc(N2CCN(c3ncnc4c3cnn4-c3ccc(C)cc3C)CC2)cc1	10	28	-0.76	24	-0.5	0.24
Cn1c(=O)c(C(=O)c2ccccc2)nc2ccccc21	4	77*	0.76	-1	0.4	0.33
CCn1c2ccccc2c2nnc(SCC(=O)NC(C(=O)OC)C(C)C)nc21 (centres undefined)	3	nt	3.7*	19	0.36	0.66
CCOC(=O)N1CCN(C(=O)CSCC(=O)Nc2nc(-c3cccs3)cs2)CC1	2	-55	-0.73	11	3.2	-0.25
COc1ccccc1N1CCN(C(=O)c2c(-c3ccccc3)noc2C)CC1	88*	-22	-0.069	22	2.9	-0.85
CN(C)c1ccc(/C=N/n2ncc3ccccc32)cc1	nt	nt	-3.4*	-30	-0.038	0.013
CCCCn1c(CN2CCN(c3ccc(F)cc3)CC2)nc2c1c(=O)n(C)c(=O)n2C	0	61	-2.6*	19	-0.41	0.23
N#Cc1c(N)oc(-c2ccccc2)c1-c1ccccc1	nt	nt	nt	12	-0.76	1.3
